Results from different studies.
Protocols differ between the studies behind these lines.
Medium: plasma

Compound	system	conditions	AUC(0-t)
COc1nc(-c2cccc(-c3ccccc3)c2C)ccc1CNCCNC(=O)CCCCCCCCCCC(=O)N1CCN(CCNC(=O)c2cc3c(=O)n4cccc(C)c4nc3n(CCc3cccs3)c2=N)CC1	male Sprague-Dawley rat	intravenous, 2 mg/kg	1620 ng·h/mL
CONC(=O)c1cccc2c1cc(C)n2-c1nc2c(c(NCc3ccccc3)n1)CCCN2	male Sprague-Dawley rat	intravenous, 1 mg/kg, single dose	20.1 ng·h/mL
Nc1ccn([C@@H]2O[C@H](CO)[C@@H](O)C2(F)F)c(=O)n1	male Sprague-Dawley rat	intravenous, 5 mg/kg	160000 ng·h/mL
COc1cc(-c2cc(C(C)=O)n3ccccc23)c(OC)cc1Cn1ccnc1	male Sprague-Dawley rat	intravenous, 5 mg/kg	4280 ng·h/mL
C[C@H]1Oc2cc(cnc2N)-c2c(nn(C)c2C#N)CN(C)C(=O)c2ccc(F)cc21	male Sprague-Dawley rat	oral, 50 mg/kg, single dose	24800 ng·h/mL
C=CC(=O)N1CCC([C@@H]2CCNc3c(C(N)=O)c(-c4ccc(Oc5ccccc5)cc4)nn32)CC1	Sprague-Dawley rat	oral, 16 mg/kg	1450 ng·h/mL
C[C@H]1[C@@H](O)O[C@@H]2O[C@@]3(C)CC[C@H]4[C@H](C)CC[C@@H]1[C@@]24OO3	male Sprague-Dawley rat	oral, 10 mg/kg	234 ng·h/mL
Cn1c(=O)c2[nH]cnc2n(C)c1=O	male Sprague-Dawley rat	intravenous, 22.5 mg/kg	53800 ng·h/mL
O=C1CCC(N2Cc3cc(C4CCN(Cc5ccccc5)CC4)ccc3C2=O)C(=O)N1 (centres unmarked)	male Sprague-Dawley rat	intravenous, 1 mg/kg	309 ng·h/mL
CCCCC(=O)Nc1ccc(-c2ccc3ncn(CCC)c(=O)c3c2)cn1	male rat	intravenous, 2.5 mg/kg	2560 ng·h/mL
CC(=O)c1c(C)c2cnc(Nc3ccc(N4CCNCC4)cn3)nc2n(C2CCCC2)c1=O	male Sprague-Dawley rat	intravenous, 5 mg/kg	1900 ng·h/mL
COc1ccc(-c2coc3cc(O)cc(O)c3c2=O)cc1	rat	intravenous, 2 mg/kg	637 ng·h/mL
COc1ccc(N(Cc2csc(-c3ccccc3)n2)C(=O)CCCCCC(=O)NO)cc1	female Sprague-Dawley rat	oral, 30 mg/kg	18.4 ng·h/mL
CCN(CC)Cc1ccc2cc(COC(=O)Nc3ccc(C(=O)NO)cc3)ccc2c1	male Sprague-Dawley rat	oral, 10 mg/kg	8490 ng·h/mL
CCCc1nc2c(C)cc(-c3nc4ccccc4n3C)cc2n1Cc1ccc(-c2ccccc2C(=O)O)cc1	male Sprague-Dawley rat	oral, 8 mg/kg, single dose	1940 ng·h/mL
Cc1ccc2c(c1)C(=O)[C@]1(O)CCN(c3ccc4nc(C)ccc4c3)C1=N2.Cl	male rat	subcutaneous, 40 mg/kg, multiple doses, once daily	20.4 µM·h
C=CC(=O)N1CCC[C@@H](n2nc(-c3ccc(Oc4ccccc4)cc3)c3c(N)ncnc32)C1	rat	oral, 40 mg/kg	304 ng·h/mL
